ChEMBL document CHEMBL1126584 (J Med Chem, 1993)

What follows are molecules tested against T1, D(2) dopamine receptor (Rattus norvegicus, UniProt P61169) (assay: Binding affinity against D2 receptor in rat corpus striatum using [3H]sulpiride as the radioligand).
Format: tissue-based
Procedure, shortened: (§1)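 Fresh rat striatum homogenised in 50 mM Tris-HCl pH 7.5, pellet resuspended in buffer with 100 mM NaCl to 3.75 mg wet weight/mL. Incubated with 3 nM [3H]sulpiride for 60 min at 25 °C, in triplicate; 10 μM haloperidol defined nonspecific binding. Filtration on polyethyleneimine-treated filters; IC50 from concentration-response curves converted to Ki by Cheng-Prusoff; mean of at least three determinations.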

T1 sequence (P61169 whole entry): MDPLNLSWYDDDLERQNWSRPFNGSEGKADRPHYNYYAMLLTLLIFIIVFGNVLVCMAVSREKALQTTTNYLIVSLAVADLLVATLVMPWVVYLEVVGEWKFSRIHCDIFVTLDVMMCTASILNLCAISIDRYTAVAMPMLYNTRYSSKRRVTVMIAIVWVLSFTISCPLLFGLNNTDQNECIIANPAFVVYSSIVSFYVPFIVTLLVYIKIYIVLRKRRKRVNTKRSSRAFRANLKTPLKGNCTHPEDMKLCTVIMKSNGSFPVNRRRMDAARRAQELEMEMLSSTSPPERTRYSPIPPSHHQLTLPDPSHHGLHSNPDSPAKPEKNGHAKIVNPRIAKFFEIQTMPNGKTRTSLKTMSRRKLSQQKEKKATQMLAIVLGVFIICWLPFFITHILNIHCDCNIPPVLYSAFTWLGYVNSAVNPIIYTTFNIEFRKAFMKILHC

Going from `c1ccc2c3c([nH]c2c1)CC1CCC3N1CCCCc1nccs1` (stereo not drawn) to `c1csc(CCCCN2C3CCC2c2c([nH]c4ccccc24)C3)c1` (stereo not drawn), the Ki falls from 2230 nM to 620 nM (3.6-fold). The second binds more tightly here.

Compared with `O=C1CC2(CCCC2)CC(=O)N1CCCCN1C2CCC1c1c([nH]c3ccccc13)C2` (stereo not drawn), `c1coc(CCCCN2C3CCC2c2c([nH]c4ccccc24)C3)c1` (stereo in doubt; 40) is 2.4-fold lower in Ki: 3000 nM for the first, 1270 nM for the second.

Going from `c1ccc(CCCCN2C3CCC2c2c(n(-c4ccccc4)c4ccccc24)C3)cc1` (stereo not drawn) to `c1ccc(CCCCN2C3CCC2c2c([nH]c4ccccc24)C3)cc1` (stereo not drawn), the Ki falls from 1570 nM to 733 nM (2.1-fold). The second binds more tightly here.

Going from `c1coc(CCCCN2C3CCC2c2c([nH]c4ccccc24)C3)c1` (single isomer, unassigned; (+)) to `CCCN1C2CCC1c1c([nH]c3ccccc13)C2` (stereo not drawn), the Ki rises from 330 nM to 11200 nM (34-fold). The first binds more tightly here.

Compared with `c1coc(CCCCN2C3CCC2c2c([nH]c4ccccc24)C3)c1` (racemic), `O=C(CCCN1C2CCC1c1c([nH]c3ccccc13)C2)c1ccc(F)cc1` (stereo not drawn) is 4.7-fold lower in Ki: 1270 nM for the first, 270 nM for the second. The second binds more tightly here.

Going from `Fc1ccc2[nH]c3c(c2c1)C1CCC(C3)N1Cc1ccccc1` (stereo not drawn) to `CCN1C2CCC1c1c([nH]c3ccccc13)C2` (stereo not drawn), the Ki rises from 2420 nM to over 10000 nM. The first binds more tightly here.

`CN(CCN1C2CCC1c1c([nH]c3ccccc13)C2)C(=O)Cc1ccc(Cl)c(Cl)c1` (stereo not drawn) and `c1coc(CCCCN2C3CCC2c2c([nH]c4ccccc24)C3)c1` (single isomer, unassigned; (-)) are within 1.5-fold of each other in Ki: 3790 nM for the first, 3150 nM for the second.

First: CC/C=C/N1C2CCC1c1c([nH]c3ccccc13)C2 (stereo not drawn)
Second: c1ccc2c(c1)CN(CCN1C3CCC1c1c([nH]c4ccccc14)C3)C2 (stereo not drawn)
The Ki of the first is 2.8-fold lower: 710 nM for the first, 2000 nM for the second.

For `c1ccc(-n2c3c(c4ccccc42)C2CCC(C3)N2)cc1` (stereo not drawn), the Ki was 10000 nM.

The molecules below were run against T1, D(2) dopamine receptor (assay: Compound was tested for binding affinity against D2 receptor in rat corpus striatum, using [3H]sulpiride as the radioligand).
Format: tissue-based
Procedure, shortened: as §1

`c1ccc2c3c([nH]c2c1)CC1CCC3N1` (stereo not drawn) showed a Ki of over 100000 nM.
